PAFAH2 inh – inhibitors of human PAFAH2. Q99487. hit rate 0.99% among 340,000. inhibition, % at 3.39 µM. recombinant PAFAH2, FP-rhodamine activity probe, fluorescence polarization;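 active = inhibition above the mean over all tested compounds plus 3 SD, cut at about 30% in these data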;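 also: inhibitors block probe labeling of enzyme so polarization drops; 0% = enzyme with DMSO and 100% = wells lacking PAFAH2 protein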
UCH37 inh – blocks the human deubiquitinase UCH37; purified proteasome/UCH37, Ub-AMC cleavage fluorescence; hit rate 0.33% among 330,000; inhibition, % (test concentration not listed); AID 588478; Q9Y5K5;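 active = mean inhibition over replicate wells above about 20%, limit read from the data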;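 also: 0% = compound-free wells with enzyme and 100% = wells lacking proteasome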
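Material: human UCH37 enzyme supplied as purified proteasome complex / Amount: 0.15 nM proteasome as dispensed / Buffer or medium: pH 7.4 Tris-HCl (50 mM) with ovalbumin, ATP-MgCl2, DTT / Times: preincubation 30 min, reaction 25 min, room temperature / Technique: AMC fluorescence from Ub-AMC cleavage, excitation 355 nm, emission 460 nm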
pPAFAH inh – pPAFAH (human) enzyme inhibition | hit rate 1.5% among 330,000 | inhibition, % at 3.39 µM | recombinant pPAFAH, FP-rhodamine probe fluorescence polarization | Q13093 | AID 463082;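 active = inhibition above the mean inhibition across the screen plus 3 SD, cut at about 25% in these data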;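 also: inhibitors block binding of the rhodamine activity-based probe so polarization drops; 0% = enzyme with DMSO and 100% = wells lacking pPAFAH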
Target sequence (Q13093 whole entry, looked up): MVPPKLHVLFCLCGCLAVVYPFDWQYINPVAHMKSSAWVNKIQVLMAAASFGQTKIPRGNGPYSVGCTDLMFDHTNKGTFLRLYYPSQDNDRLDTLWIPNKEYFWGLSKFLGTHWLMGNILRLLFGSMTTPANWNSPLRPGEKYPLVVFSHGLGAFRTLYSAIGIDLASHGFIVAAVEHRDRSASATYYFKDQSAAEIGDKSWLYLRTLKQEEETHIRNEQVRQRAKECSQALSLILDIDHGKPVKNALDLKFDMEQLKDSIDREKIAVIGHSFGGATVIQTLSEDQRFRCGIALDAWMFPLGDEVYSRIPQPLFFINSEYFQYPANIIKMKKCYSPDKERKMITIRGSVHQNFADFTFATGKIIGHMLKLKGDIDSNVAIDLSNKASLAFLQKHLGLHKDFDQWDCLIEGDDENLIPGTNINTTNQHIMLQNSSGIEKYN
PAFAH1B2 FP inh – PAFAH1B2 (human) inhibition | P68402 | AID 492953 | recombinant PAFAH1B2, FP-rhodamine activity probe, fluorescence polarization | hit rate 1.2% among 340,000 | inhibition, % at 3.39 µM;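 active = inhibition above the mean of all tested compounds plus 3 SD, cut at about 24% in these data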;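 also: 0% = enzyme with DMSO and 100% = wells lacking PAFAH1B2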
NR3A LBD binder – modulators (binders) of human NR3A ligand-binding domain; NR3A LBD differential scanning fluorimetry, Tm shift; 0% = protein alone, 100% = glycine-bound protein; Tm shift relative to glycine control, % at 25 µM; hit rate 2.5% among 340,000; AID 1259313;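 active = melting temperature shift of at least 10% of the positive control shift, at one fixed dose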
PAFAH1B3 inh – inhibitors of human PAFAH1B3 | inhibition, % at 3.39 µM | hit rate 0.28% among 340,000 | recombinant PAFAH1B3, FP-rhodamine probe, fluorescence polarization | Q15102;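 active = inhibition above the screen-wide average of all tested compounds plus 3 SD, cut at about 25% in these data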;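 also: 0% = enzyme with DMSO only and 100% = wells lacking PAFAH1B3 protein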
Active calls of the source: *; i = inactive; . = no result given. Sampled rows, rich in hits. Any-hit rate of the full collection: about 4.8%.

SMILES	PAFAH2 inh	UCH37 inh	pPAFAH inh	PAFAH1B2 FP inh	NR3A LBD binder	PAFAH1B3 inh
Cc1ccc2nc(Nc3ccccc3)c(C=O)c(=O)n2c1	8	1	5	0	2	12
O=C(NN=CC1C(c2ccccc2)C1(Cl)Cl)c1cccc(Cl)c1 (centres undefined)	.	0	.	.	.	.
Cc1ccc(NC(=O)Nc2ccc(Cl)c(Cl)c2)nc1	-16	1	0	-5	12*	-4
CC1(OC(=O)c2ccco2)C(=O)C=C2C=C(c3ccsc3)OC=C2C1=O (centres undefined)	.	.	50*	.	.	.
Cc1ccc(-n2c(O)c(/C=N/Nc3ccc(S(=O)(=O)N4CCOCC4)cc3[N+](=O)[O-])c3ccccc3c2=O)c(C)c1	34*	11	2	64*	-1	18
O=C1CSC(=NN=Cc2ccco2)N1c1ccccc1	.	6	.	.	.	.
Cc1ccc(C)c(S(=O)(=O)/N=C2\C=C(NS(=O)(=O)c3ccccc3)C(=O)c3ccccc32)c1	17	.	17	6	-3	25
O=C(NCc1ccc(F)cc1)Nc1cccc(Cl)c1	-2	4	-2	4	-5	3
CC(C)c1ccc(/C=N/n2c(-c3ccccc3)n[nH]c2=S)cc1	10	.	25*	4	-7	12
O=C1C2C(C(=O)N1N=Cc1ccc(N3CCCCC3)o1)C1C=CC2C12CC2 (centres undefined)	.	6	.	.	.	.
Cc1cc(C)nc(SCC(=O)NN=Cc2ccc3c(c2)OCO3)n1	.	2	.	.	.	.
COc1ccc(NS(=O)(=O)c2ccc3nc(COc4ccc(Cl)c(C)c4)[nH]c3c2)cc1	-57	1	-30	-23	29*	-41
O=C(Nc1ccccc1F)c1oc2ccccc2c1NC(=O)C1CC1	-10	-26	-5	4	0	0
CCSc1n[nH]c2nc3c(c(=O)n12)C1(CCCCC1)Cc1ccccc1-3	58*	-27	4	82*	0	3
COc1ccc(C)cc1NS(=O)(=O)c1ccc2c(c1)N(C)CCO2	7	0	5	1	18*	4
CN1CCN(S(=O)(=O)c2cccc(C(=O)Nc3cccc([N+](=O)[O-])c3)c2)CC1	6	2	0	9	17*	-1
NC(=S)NN=C1CCSc2ccc(Cl)cc21	.	-10	.	.	.	.
O=S(=O)(c1cccc(NC(=S)N2CCN(c3cccc(Cl)c3)CC2)c1)C(F)F	-9	2	6	1	26*	4
CC1(NC(=S)NCCCCCCNC(=S)NC2(C)CCS(=O)(=O)C2)CCS(=O)(=O)C1 (centres undefined)	4	.	2	2	-1	5
Nc1nc(O)c(Sc2ccccc2[N+](=O)[O-])c(=O)[nH]1	1	7	2	-2	17*	2
Cc1cccc(NC(=O)C2C3CCC4C(CCC32)C4(Cl)Cl)c1 (centres undefined)	1	1	4	3	13*	10
Cc1cc(NC(=O)c2cc3cccc([N+](=O)[O-])c3[nH]2)ccc1F	-2	5	19	13	29*	10
O=C(C1CCCN(S(=O)(=O)c2ccc(F)cc2)C1)N1CCOCC1 (centres undefined)	-1	.	.	2	26*	7
CCN1CCN(C2=CC3=CC(=C(C#N)C#N)CCC3CC2)CC1 (centres undefined)	2	32*	.	0	-1	11
O=[N+]([O-])c1ccc(NN=Cc2cccnc2)cc1	.	3	.	.	.	.
SMILES	PAFAH2 inh	UCH37 inh	pPAFAH inh	PAFAH1B2 FP inh	NR3A LBD binder	PAFAH1B3 inh
Cc1nnc(-c2cccc(Br)c2)c2cn(-c3ccc(Br)cc3)nc12	-18	6	3	-1	-3	2
N#CCCN(C(=O)CON=Cc1cccc([N+](=O)[O-])c1)c1ccccc1	.	2	.	.	.	.
O=C(Nc1ccccc1Sc1ccccc1)c1ccccc1F	1	1	31*	-3	3	9
Cc1ccn2c(=O)nc(SCC(=O)N3CCC(C)CC3)nc2c1	6	-3	26*	1	2	2
NC(=O)c1ccccc1NC(=O)Nc1ccc(F)c(Cl)c1	6	-15	4	6	33*	2
O=C(Nc1cccc(F)c1)C1CCN(C(=O)c2ccc(Cl)cc2)CC1	-4	1	1	6	12*	2
CC(=O)Nc1ccc(CCNC(=O)c2ccc3ccccc3c2O)cc1	2	.	.	-7	24*	6
COc1ccc2c(c1)c(/C=N/Nc1ccc(C(=O)O)cc1)c(C)n2C	6	.	25*	3	2	8
CCc1cc(CC)c(C=NNC(N)=O)c(CC)c1	.	4	.	.	.	.
COc1ccc(C=NNc2ccc([N+](=O)[O-])cc2[N+](=O)[O-])c(C(=O)O)c1OC	.	16	.	.	.	.
O=C(CN(Cc1ccccc1Cl)S(=O)(=O)c1ccc(Cl)cc1)NN=Cc1ccc(C(=O)O)cc1	.	3	.	.	.	.
O=C(CNc1ccc2ccccc2c1)N/N=C/c1ccc(OC(=O)/C=C/c2ccco2)cc1	-11	.	12	-2	21*	-5
CCN(CC)c1ccc(/C=N/NC(=S)NCc2ccco2)cc1	-2	.	29*	1	-2	2
Cc1cccc(OCC(=O)Nc2ccc3oc(=O)ccc3c2)c1C	-7	-12	-3	6	14*	4
N#Cc1c(N=Cc2ccc(-c3ccccc3C(=O)O)o2)sc2c1CCCC2	.	9	.	.	.	.
COc1cccc(-c2nc(-c3ccc(NC(=O)c4ccncc4)cc3)no2)c1	-18	1	-3	-2	24*	11
COc1ccc2[nH]c3c(c2c1)CCN1C(=O)C(CC(=O)NC/C=C(\C)CCC=C(C)C)C[C@H](C(=O)N(C(C)C)C(C)C)[C@@]31C (some centres undefined)	7	-1	26*	5	-4	7
COc1cccc(/C=C/C(=O)OCC(=O)Nc2ccc3[nH]c(=O)[nH]c3c2)c1OC	4	.	4	5	-3	1
CCc1c(C)c(C#N)c2[nH]c3ccccc3n2c1=S	12	-4	6	23	11*	20
COc1ccccc1C(CNC(=O)c1ccc(NS(=O)(=O)c2ccc(F)c(C)c2)cc1)N(C)C (centres undefined)	3	2	6	-3	10*	9
N=c1c(S(=O)(=O)c2ccc(Cl)cc2)cc2c(=O)n3ccccc3nc2n1Cc1ccco1	4	.	21	1	0	-2
CC(C)c1ccc(-c2nc(N3CCCCC3)[nH]c(=O)c2C#N)cc1	0	-67	6	6	-3	-1
CC(/C=C/c1ccc2c(c1)OCO2)=NNC(=O)c1ccccc1	.	3	.	.	.	.
Cc1ccc(Cn2c(C(CO)Nc3nc(-c4ccc(Cl)c([N+](=O)[O-])c4)cs3)nc3ccccc32)cc1 (centres undefined)	2	1	10	0	26*	3
